Experimental data published in ChEMBL document CHEMBL3856248, “2-Benzylidene-1-indanone derivatives as inhibitors of monoamine oxidase” (Bioorg Med Chem Lett, 2016).
pIC50: −log10 of the molar value.

Legend:
[1] = biological target: T1, Amine oxidase [flavin-containing] A (Homo sapiens, UniProt P21397); assay: Inhibition of recombinant human MAO-A using kynuramine as substrate after 20 mins by fluorescence spectrophotometric analysis
T1 sequence (P21397 whole entry): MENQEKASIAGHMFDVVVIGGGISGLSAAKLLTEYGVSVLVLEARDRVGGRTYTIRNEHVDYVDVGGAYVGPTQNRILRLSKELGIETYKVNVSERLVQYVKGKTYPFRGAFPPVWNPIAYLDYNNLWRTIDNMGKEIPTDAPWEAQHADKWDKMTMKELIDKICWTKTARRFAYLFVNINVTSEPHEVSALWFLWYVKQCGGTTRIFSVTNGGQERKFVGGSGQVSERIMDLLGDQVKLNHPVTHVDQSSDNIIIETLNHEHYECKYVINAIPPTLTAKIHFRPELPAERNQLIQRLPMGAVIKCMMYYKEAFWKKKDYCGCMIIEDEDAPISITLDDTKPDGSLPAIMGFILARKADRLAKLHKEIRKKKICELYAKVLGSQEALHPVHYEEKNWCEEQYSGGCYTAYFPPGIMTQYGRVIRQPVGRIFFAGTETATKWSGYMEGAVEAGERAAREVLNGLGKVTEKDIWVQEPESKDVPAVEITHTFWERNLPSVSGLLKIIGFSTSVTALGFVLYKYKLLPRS
Summary of the method: (§1)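 Recombinant human enzyme incubated with kynuramine and test inhibitor at 37 °C for 20 min; stopped with 2 N NaOH. The 4-hydroxyquinoline product is read at endpoint by fluorescence in alkaline medium. Inhibitor-free controls run each time.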

[2] = biological target: T2, Amine oxidase [flavin-containing] B (Homo sapiens, UniProt P27338); assay: Inhibition of recombinant human MAO-B using kynuramine as substrate after 20 mins by fluorescence spectrophotometric analysis; summary of the method: as §1
T2 sequence (P27338 whole entry): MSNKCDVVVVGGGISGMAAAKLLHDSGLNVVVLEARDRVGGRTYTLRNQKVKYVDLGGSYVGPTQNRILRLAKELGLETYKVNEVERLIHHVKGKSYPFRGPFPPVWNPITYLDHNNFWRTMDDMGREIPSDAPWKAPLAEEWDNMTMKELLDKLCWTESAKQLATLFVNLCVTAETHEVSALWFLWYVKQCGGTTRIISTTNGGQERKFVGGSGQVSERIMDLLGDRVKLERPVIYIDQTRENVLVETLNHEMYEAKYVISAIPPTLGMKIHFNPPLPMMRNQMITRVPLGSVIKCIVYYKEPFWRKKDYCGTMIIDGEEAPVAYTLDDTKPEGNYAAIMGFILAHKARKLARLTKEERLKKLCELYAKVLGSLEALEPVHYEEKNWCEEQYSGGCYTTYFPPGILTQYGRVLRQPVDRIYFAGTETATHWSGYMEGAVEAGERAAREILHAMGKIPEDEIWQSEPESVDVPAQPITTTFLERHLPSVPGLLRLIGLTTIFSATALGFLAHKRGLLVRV

[3] = species: Homo sapiens; assay: Selectivity index, ratio of IC50 for recombinant human MAO-A to IC50 for recombinant human MAO-B
Summary of the method: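 Ratio of IC50 for MAO-A to IC50 for MAO-B. Both are from the kynuramine fluorescence assay with recombinant human enzymes (37 °C, 20 min, endpoint 4-hydroxyquinoline).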

[4] = biological target: T3, Amine oxidase [flavin-containing] B (Rattus norvegicus, UniProt P19643); assay: Inhibition of Sprague-Dawley rat brain mitochondrial MAO-B using DMAPEA as substrate by HPLC analysis
T3 sequence (P19643 whole entry): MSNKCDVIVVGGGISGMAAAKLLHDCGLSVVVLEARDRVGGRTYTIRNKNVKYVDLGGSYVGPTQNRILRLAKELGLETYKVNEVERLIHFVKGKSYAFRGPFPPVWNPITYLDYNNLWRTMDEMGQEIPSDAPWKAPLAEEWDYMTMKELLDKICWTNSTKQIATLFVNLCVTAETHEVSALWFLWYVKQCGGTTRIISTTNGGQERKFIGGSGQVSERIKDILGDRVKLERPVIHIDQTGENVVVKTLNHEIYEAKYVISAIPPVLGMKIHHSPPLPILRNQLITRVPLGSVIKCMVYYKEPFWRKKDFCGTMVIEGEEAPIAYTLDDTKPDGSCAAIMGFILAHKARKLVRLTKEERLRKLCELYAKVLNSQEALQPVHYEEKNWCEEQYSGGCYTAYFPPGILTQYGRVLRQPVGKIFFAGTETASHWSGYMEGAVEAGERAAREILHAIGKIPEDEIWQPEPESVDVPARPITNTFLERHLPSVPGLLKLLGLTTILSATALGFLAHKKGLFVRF

[5] = biological target: T4, Amine oxidase [flavin-containing] A (Rattus norvegicus, UniProt P21396); assay: Inhibition of Wistar rat liver mitochondrial MAO-A using […] as substrate after 1 hr by spectrophotometric analysis
T4 sequence (P21396 whole entry): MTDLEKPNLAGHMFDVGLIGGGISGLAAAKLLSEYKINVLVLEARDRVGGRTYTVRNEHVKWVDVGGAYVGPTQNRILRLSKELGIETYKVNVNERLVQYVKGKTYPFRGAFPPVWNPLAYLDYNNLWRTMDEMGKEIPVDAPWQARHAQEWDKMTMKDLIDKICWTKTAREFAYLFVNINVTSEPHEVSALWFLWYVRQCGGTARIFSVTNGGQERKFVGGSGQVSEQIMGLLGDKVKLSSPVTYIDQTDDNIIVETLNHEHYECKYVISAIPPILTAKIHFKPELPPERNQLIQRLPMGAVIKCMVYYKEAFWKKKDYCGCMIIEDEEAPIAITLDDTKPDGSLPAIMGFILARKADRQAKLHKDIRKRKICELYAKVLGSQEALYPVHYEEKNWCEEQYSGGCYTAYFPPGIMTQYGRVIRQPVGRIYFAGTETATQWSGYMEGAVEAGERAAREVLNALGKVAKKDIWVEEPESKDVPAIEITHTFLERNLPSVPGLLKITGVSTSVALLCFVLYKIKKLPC

[6] = biological target: T1, Amine oxidase [flavin-containing] A; assay: Irreversible inhibition of recombinant human MAO-A assessed as residual activity pre-incubated at 4 times IC50 for 15 mins followed by dialysis for 24 hrs and subsequent kynuramine addition measured after 20 mins by fluorescence spectrophotometric analysis relative to untreated control
[7] = biological target: T1, Amine oxidase [flavin-containing] A; assay: Reversible inhibition of recombinant human MAO-A assessed as residual activity pre-incubated at 4 times IC50 for 15 mins followed by dialysis for 24 hrs and subsequent kynuramine addition measured after 20 mins by fluorescence spectrophotometric analysis relative to untreated control
[8] = biological target: T1, Amine oxidase [flavin-containing] A; assay: Reversible inhibition of recombinant human MAO-A assessed as residual activity pre-incubated at 4 times IC50 for 15 mins followed by kynuramine addition measured after 20 mins by fluorescence spectrophotometric analysis relative to untreated control
Summary of the method: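 Undialysed comparison: MAO-A is pre-incubated 15 min with inhibitor at 4 × IC50 without dialysis. Residual activity is measured after kynuramine addition as in the IC50 assay (37 °C, 20 min, 2 N NaOH stop, fluorescence of 4-hydroxyquinoline). It is expressed relative to the inhibitor-free control.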

SMILES	pIC50 [1]	pIC50 [2]	Ratio IC50 [3]	pIC50 [4]	pIC50 [5]	Activity [6]	Activity [7]	Activity [8]
O=C1/C(=C/c2cccc(Cl)c2)Cc2cc(O)ccc21	6.80	7.52	5.2	–	–	–	–	–
CC(C)c1ccc(/C=C2\Cc3cc(O)ccc3C2=O)cc1	6.02	6.67	4.5	–	–	–	–	–
Cc1ccc(/C=C2\Cc3cc(O)ccc3C2=O)cc1	5.49	8.28	619	–	–	–	–	–
O=C1/C(=C/c2ccccc2)Cc2ccccc21	5.27	5.59	2.1	–	–	–	–	–
O=C1/C(=C/c2ccc(Cl)cc2)Cc2cc(O)ccc21	6.13	7.89	57	–	–	–	–	–
O=C1/C(=C/c2ccc(F)cc2)Cc2cc(O)ccc21	6.17	7.33	14	–	–	–	–	–
COc1ccc2c(c1)C(=O)/C(=C/c1ccccc1OC)O2	–	–	–	4.94	–	–	–	–
O=C1/C(=C/c2cccc(F)c2)Cc2cc(O)ccc21	6.34	7.08	5.5	–	–	–	–	–
COc1ccc2c(c1)C/C(=C\c1ccccc1)C2=O	–	8.04	> 10900	–	–	–	–	–
CN(C)c1ccc(/C=C2\Cc3ccccc3C2=O)cc1	5.82	7.51	49	–	–	–	–	–
CN(C)c1ccc(/C=C2\Cc3cc(O)ccc3C2=O)cc1	5.76	6.11	2.2	–	–	–	–	–
O=C(/C=C/c1ccc(O)cc1)c1ccc(O)cc1O [ISOLIQUIRITIGENIN]	–	–	–	–	4.76	–	–	–
O=C1/C(=C/c2ccc(Cl)c(Cl)c2)Cc2cc(O)ccc21	6.63	7.85	17	–	–	–	–	–
N#Cc1ccc(/C=C2\Cc3cc(O)ccc3C2=O)cc1	5.68	6.50	6.6	–	–	–	–	–
Cc1cccc(/C=C2\Cc3cc(O)ccc3C2=O)c1	6.07	7.28	17	–	–	–	–	–
COc1ccc2c(c1)C/C(=C\c1ccc(N(C)C)cc1)C2=O	4.94	7.22	192	–	–	–	–	–
COc1cccc(/C=C2\Cc3cc(O)ccc3C2=O)c1	5.92	6.33	2.5	–	–	–	–	–
O=C1/C(=C/c2ccc(O)cc2)Cc2cc(O)ccc21	5.78	5.56	0.6	–	–	–	–	–
O=C1/C(=C/c2ccccc2)Cc2cc(O)ccc21	5.71	6.42	5.2	–	–	–	–	–
C#CCN(C)Cc1ccccc1 [PARGYLINE]	–	–	–	–	–	1.7%	–	–
O=C1/C(=C/c2cccc(Br)c2)Cc2cc(O)ccc21	6.88	7.89	10	–	–	–	99%	50%
O=C1/C(=C/c2ccccc2)Cc2ccc(O)cc21	6.36	5.62	0.2	–	–	–	–	–
O=C1/C(=C/c2cccc(O)c2)Cc2cc(O)ccc21	5.92	6.02	1.2	–	–	–	–	–
O=C1/C(=C/c2ccc(Br)cc2)Cc2cc(O)ccc21	5.98	8.28	198	–	–	–	–	–
N#Cc1cccc(/C=C2\Cc3cc(O)ccc3C2=O)c1	6.35	6.89	3.4	–	–	–	–	–
